Experiments:
Toxoplasma gondii = experiment: Antitoxoplasmic activity against Toxoplasma gondii PRU-betaGal tachyzoite after 96 hrs by colorimetric microtiter assay; assay type: functional, organism-based
How it was run: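 Confluent HFF monolayers (10⁴ cells seeded per well) in phenol red-free RPMI 1640 with 10% FCS and glutamine/penicillin–streptomycin were infected with 2×10³ tachyzoites per well for 3 h at 37 °C, 6% CO2. Compounds in DMSO (<0.5% v/v) were added in triplicate for 96 h. CPRG was then added for 24 h and β-galactosidase read at 570/630 nm, blanked on uninfected wells. IC50 from three independent experiments.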

[1] = Selectivity index, ratio of IC50 for human K562 cells to IC50 for chloroquine-resistant Plasmodium falciparum W2
[2] = Selectivity index, ratio of IC50 for human HepG2 cells to IC50 for chloroquine-resistant Plasmodium falciparum W2
Plasmodium falciparum = experiment: Antiplasmodial activity against chloroquine-resistant Plasmodium falciparum W2 infected in human erythrocyte after 48 hrs by flow cytometry; assay type: functional, organism-based
How it was run: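 W2 strain (chloroquine-, pyrimethamine- and proguanil-resistant) kept in RPMI 1640 with 25 mM HEPES, 25 mM NaHCO3 and 10% A+ human serum. Cultures held at 37 °C under 10% O2, 6% CO2, 84% N2. Assay wells at 2% haematocrit; compounds added in DMSO or water. Incubated 48 h with no medium change. Infected erythrocytes counted by hydroethidine flow cytometry. IC50 taken from three independent experiments.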

K562 = experiment: Cytotoxicity against human K562 cells after 72 hrs by flow cytometry; assay type: functional, cell-based
How it was run: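 Cells were treated with a concentration range for 72 h at 37 °C, 6% CO2, with solvent and doxorubicin controls, and wells were checked for precipitate. Cells were stained with propidium iodide and live cells counted by flow cytometry. IC50 is the concentration giving a 50% decrease in proliferation versus control, from nonlinear regression of dose–response curves, mean of three independent experiments.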

HepG2 = experiment: Cytotoxicity against human HepG2 cells after 72 hrs by MTT assay; assay type: cell-based
How it was run: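 Cells in RPMI with 10% FBS, glutamine and penicillin/streptomycin were grown 24 h at 37 °C, 6% CO2, then exposed to a concentration range for 72 h. Wells were checked microscopically for precipitate. MTT (5 mg/mL in PBS) was added in serum-free medium for 2 h, formazan dissolved in DMSO, and absorbance read at 570 nm (630 nm reference). Viability is % of untreated control; the 50% cytotoxic concentration comes from the dose–response curve, mean of three experiments.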

Leishmania donovani = experiment: Antileishmanial activity against GFP-transfected Leishmania donovani HOM/IN/01/2001 promastigotes after 72 hrs; assay type: functional, organism-based; settings: HOM/IN/01/2001, 72 h
How it was run: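 GFP-expressing promastigotes at 10⁵ parasites/mL in medium with 10% FCS and G418, exposed in duplicate to a concentration range of compounds in DMSO (final <0.5% v/v) for 72 h at 27 °C. DMSO and amphotericin B controls were included. Growth was read by flow cytometry (488 nm argon laser, green FL1 fluorescence). The IC50 is the 50% growth decrease, from three independent experiments.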

[3] = Plasmodium falciparum, W2, 48 h, read-out: IC50
[4] = Homo sapiens, K562, 72 h, read-out: IC50
[5] = Homo sapiens, HepG2, 72 h, read-out: IC50

| Compound | IC50 (Toxoplasma gondii) [µM] | Ratio IC50 [1] | Ratio IC50 [2] | IC50 (Plasmodium falciparum; [3]) [µM] | IC50 (K562; [4]) [µM] | IC50 (HepG2; [5]) [µM] | IC50 (Leishmania donovani) [µM] | IC50 (Plasmodium falciparum) | IC50 (K562; k562) | IC50 (HepG2; hepg2) |
| --- | --- | --- | --- | --- | --- | --- | --- | --- | --- | --- |
| CCc1nc(N)nc(N)c1-c1ccc(Cl)cc1 [PYRIMETHAMINE] | 1.5 | – | – | – | – | – | – | – | – | – |
| Cc1ccc(S(=O)(=O)Cc2nc(Nc3cccc(C(F)(F)F)c3)c3ccccc3n2)cc1 | – | >1.7 | >1.7 | 15 | > 25 | > 25 | – | – | – | – |
| Cc1ccc(S(=O)(=O)Cc2nc(Nc3cccc(Cl)c3)c3cc([N+](=O)[O-])ccc3n2)cc1 | > 25 | >96 | >77 | 1.3 | > 125 | > 100 | 11 | – | – | – |
| CC(C)=Cc1nc(Nc2cccc(C(F)(F)F)c2)c2cc([N+](=O)[O-])ccc2n1 | – | >39 | 31.3 | 3.2 | > 125 | > 100 | – | – | – | – |
| Cc1ccc(S(=O)(=O)Cc2nc(Nc3ccccc3)c3ccccc3n2)cc1 | – | – | – | – | – | – | – | ND(Insoluble) | ND(Insoluble) | ND(Insoluble) |
| Cc1ccc(S(=O)(=O)Cc2nc(Nc3ccc(F)cc3)c3ccccc3n2)cc1 | – | >1 | >0.75 | 20 | > 20 | > 15 | – | – | – | – |
| Cc1ccc(S(=O)(=O)Cc2nc(Nc3ccccc3)c3cc([N+](=O)[O-])ccc3n2)cc1 | – | >25 | >5 | 5 | > 125 | > 25 | – | – | – | – |
| Cc1ccc(S(=O)(=O)Cc2nc(Nc3cccc(Br)c3)c3cc([N+](=O)[O-])ccc3n2)cc1 | – | – | – | – | – | – | – | ND(Insoluble) | ND(Insoluble) | ND(Insoluble) |
| Cc1ccc(S(=O)(=O)Cc2nc(Nc3ccccc3Cl)c3ccccc3n2)cc1 | – | 1.7 | >3.6 | 14 | 24 | > 50 | – | – | – | – |
| COc1cccc2c1C(=O)c1c(O)c3c(c(O)c1C2=O)C[C@@](O)(C(=O)CO)C[C@@H]3O[C@H]1C[C@H](N)[C@H](O)[C@H](C)O1 [DOXORUBICIN] | – | – | – | – | – | 0.2 | – | – | – | – |
| CC(C)=Cc1nc(Nc2ccc(F)cc2)c2cc([N+](=O)[O-])ccc2n1 | – | >11 | 4.8 | 5.6 | > 62 | 27 | – | – | – | – |
| C[C@H]1c2cccc(O)c2C(=O)C2=C(O)[C@]3(O)C(=O)C(C(N)=O)=C(O)[C@@H](N(C)C)[C@@H]3[C@@H](O)[C@@H]21.O [DOXYCYCLINE] | – | 2.3 | 3.1 | – | – | – | – | – | – | – |
| Cc1ccc(S(=O)(=O)Cc2nc(Nc3cccc(Br)c3)c3ccccc3n2)cc1 | – | >1.2 | >1.2 | 13 | > 15 | > 15 | – | – | – | – |
| CC(C)=Cc1nc(Nc2ccccc2)c2cc([N+](=O)[O-])ccc2n1 | – | >7 | 2.9 | 17 | > 125 | 50 | – | – | – | – |
| CC(C)=Cc1nc(Nc2cccc(Br)c2)c2cc([N+](=O)[O-])ccc2n1 | – | >8 | >2 | 7.5 | > 62 | > 15 | – | – | – | – |
| C[C@@H]1[C@H](O)[C@@H](C)/C=C/C=C/C=C/C=C/C=C/C=C/C=C/[C@H](O[C@@H]2O[C@H](C)[C@@H](O)[C@H](N)[C@@H]2O)C[C@@H]2O[C@](O)(C[C@@H](O)C[C@@H](O)[C@H](O)CC[C@@H](O)C[C@@H](O)CC(=O)O[C@H]1C)C[C@H](O)[C@H]2C(=O)O [AMPHOTERICIN B] | – | – | – | – | – | – | 0.06 | – | – | – |
| Cc1ccc(S(=O)(=O)Cc2nc(Nc3cccc(C(F)(F)F)c3)c3cc([N+](=O)[O-])ccc3n2)cc1 | > 25 | >131 | >105 | 0.95 | > 125 | > 100 | 24 | – | – | – |
| Cc1ccc(S(=O)(=O)Cc2nc(Nc3ccc(F)cc3)c3cc([N+](=O)[O-])ccc3n2)cc1 | > 25 | >57 | >23 | 2.2 | > 125 | > 50 | > 25 | – | – | – |

Source: ChEMBL document CHEMBL1154711, “Original quinazoline derivatives displaying antiplasmodial properties” (Eur J Med Chem, 2010)
